Compound activity: PubChem BioAssay, several laboratories
Compounds with a hit are over-represented: about 5.7% of the library has one in this group of screens.
T cruzi repl = blocks replication of Trypanosoma cruzi | T. cruzi beta-gal in NIH3T3, luminescence, 90 h | inhibition, % (concentration not given with the values) | actives 1.4% (n = 300,000) | AID 1885;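 active = mean inhibition across valid replicates above about 55%, limit read from the data; inconclusive = mean below that limit but half or more replicates reach it; inactive = mean below it, under half of replicates reach it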;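 note: signal also drops with host cell toxicity which is not excluded here; 0% = plate median of DMSO wells and 100% = zero luminescence signal; higher percent means less beta-gal luminescence so fewer parasites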
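Incubation – ≥90 h infection period, 3 h prior cell attachment · System – NIH/3T3 fibroblasts plus reporter T. cruzi · Doses – compound pinned at 50 nL/well, DMSO · Read-out basis – percent inhibition of parasite-derived β-gal signal · Signal – luminescent β-galactosidase signal after 60 min lysis · Also added – 5000 T. cruzi trypomastigotes/well · Medium – Low-serum DMEM with 2% FBS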
Beta cell apopt = blocks beta cell apoptosis; AID 435005; actives 0.8% (n = 300,000); INS-1E cytokine-induced death, ATP luminescence, 48 h; percent of positive-control rescue, neutral wells zero; protection from apoptosis, % (no concentration beside the values);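 active = Every replicate reaches about 75%, or at least half do and their mean reaches it too, limit read from the data; inconclusive = At least half of replicates reach the limit but their mean does not; inactive = Under half of replicates reach the limit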;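 note: 0% = cytokine-treated negative control wells and 100% = positive control rescue; higher means more ATP so stronger rescue from cytokine killing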
Calb FLC = C. albicans growth modulation with fluconazole; actives 0.57% (n = 300,000); AID 1979; growth inhibition, % (concentration not given with the values); C. albicans CaCi-2 + fluconazole, Alamar Blue growth, 48 h;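 active = growth inhibition above about 58% in most replicates, limit read from the data, passing the limit was not always enough; inconclusive = exactly half the replicates above a set limit; inactive = most replicates below a set limit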;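 note: all wells also contain fluconazole at 8 µg/ml as a sub-toxic cotreatment; 0% = median of DMSO wells and 100% = median of geldanamycin control wells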
SKKanGAS inh = SKKanGAS growth inhibition. inhibition, % at 7.5 µM. actives 1.3% (n = 300,000). S. pyogenes SKKanGAS, kanamycin growth, BacTiter-Glo, 6 h;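 active = mean replicate score, as percent of positive control median, at least 50; inconclusive = mean below 50 but one replicate at or above 50; inactive = mean and every replicate below 50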;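 note: strain carries kanamycin resistance gene driven by streptokinase promoter and grows in 40 µg/ml kanamycin; loss of luminescence reflects streptokinase promoter inhibition or plain growth inhibition; 0% = median of DMSO wells and 100% = positive control at its reference dose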
Mdm2-MdmX inh = human Mdm2/MdmX binding inhibition | SaOS-2 split-luciferase Mdm2/MdmX complementation, luminescence | actives 3% (n = 330,000) | O15151+Q00987 | inhibition, % at 8 µM;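 active = inhibition of at least 50% at 8 µM in the primary screen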
Target sequence (O15151 whole entry, looked up): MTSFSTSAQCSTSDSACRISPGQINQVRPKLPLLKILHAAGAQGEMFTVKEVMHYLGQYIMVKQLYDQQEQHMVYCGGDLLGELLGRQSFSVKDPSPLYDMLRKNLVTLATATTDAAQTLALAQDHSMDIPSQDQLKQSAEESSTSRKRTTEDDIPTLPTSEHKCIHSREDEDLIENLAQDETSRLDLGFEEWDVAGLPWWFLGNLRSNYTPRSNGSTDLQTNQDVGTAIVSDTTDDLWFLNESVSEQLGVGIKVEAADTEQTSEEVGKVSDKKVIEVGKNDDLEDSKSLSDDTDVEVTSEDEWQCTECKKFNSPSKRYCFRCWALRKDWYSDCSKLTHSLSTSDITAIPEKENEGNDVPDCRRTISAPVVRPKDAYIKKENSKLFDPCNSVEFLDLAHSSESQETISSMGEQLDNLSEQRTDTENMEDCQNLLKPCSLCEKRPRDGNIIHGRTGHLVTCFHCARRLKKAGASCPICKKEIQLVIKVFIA
Target sequence (Q00987 whole entry, looked up): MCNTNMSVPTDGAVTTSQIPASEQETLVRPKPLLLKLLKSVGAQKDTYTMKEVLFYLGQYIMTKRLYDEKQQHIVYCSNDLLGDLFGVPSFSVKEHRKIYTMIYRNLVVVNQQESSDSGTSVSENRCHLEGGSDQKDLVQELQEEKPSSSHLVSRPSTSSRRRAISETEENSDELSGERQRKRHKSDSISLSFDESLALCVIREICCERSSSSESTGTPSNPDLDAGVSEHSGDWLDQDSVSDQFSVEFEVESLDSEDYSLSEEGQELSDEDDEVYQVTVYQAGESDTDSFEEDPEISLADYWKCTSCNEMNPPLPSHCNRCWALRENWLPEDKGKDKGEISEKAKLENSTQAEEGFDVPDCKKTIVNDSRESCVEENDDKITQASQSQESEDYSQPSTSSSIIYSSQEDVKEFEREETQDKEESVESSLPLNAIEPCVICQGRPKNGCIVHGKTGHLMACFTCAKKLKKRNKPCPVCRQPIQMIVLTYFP
CSC inhib = blocks cancer stem cells; cancer stem cell-like cells viability, luminescence; inhibition, % at 7.5 µM; actives 1.1% (n = 300,000); in the data active = inhibition above about 75%; inconclusive = no clear call, values can overlap the other calls; tested in HMLE shEcad cells
Mdm2 MdmX conf = confirmation of human Mdm2/MdmX interaction inhibitors | AID 489028 | shares compounds with Mdm2-MdmX inh | actives 55% (n = 10,000) | inhibition, % at 8 µM | Mdm2-MdmX binding, luminescent assay; in the data active = inhibition above about 40%
Full FLuc ctr = inhibits full-length luciferase, flagging false Mdm2/MdmX hits. AID 504607. inhibition, % at 8 µM. SaOS-2 full-length luciferase counterscreen, luminescence. actives 77% (n = 6,200). shares compounds with Mdm2-MdmX inh;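 active = mean inhibition at 8 µM reaching about 37%, which flags the compound as non-specific, limit read from the data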;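 note: p53-null SaOS-2 cells with luciferase driven by a doxycycline-inducible promoter; compound on cells about two nights before reading with doxycycline added after day one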
Numbers without * were called inactive.

O=c1oc2ccccc2cc1-c1csc(Nc2nc3c(F)cccc3s2)n1 was read as T cruzi repl 18.5, Calb FLC 25.4, SKKanGAS inh 10.6, Mdm2-MdmX inh 70.3*, CSC inhib 47.7, Mdm2 MdmX conf 70.0* and Full FLuc ctr 107.0*.
O=c1c2ccccc2oc2cc(OCc3ccc(F)cc3)cc(O)c12 was read as T cruzi repl -8.2, Beta cell apopt -0.8, Calb FLC 0.6, SKKanGAS inh 3.9, Mdm2-MdmX inh 14.1 and CSC inhib 10.7.
For CC(C)(C)OC(=O)NCCCCCc1cn([C@@H](CO)C(=O)NCCCCCCCCCCC(=O)N2CCN(C(=O)OC(C)(C)C)CC2)nn1 the results were Beta cell apopt 108.7*, Mdm2-MdmX inh 62.0*, CSC inhib 18.0 and Mdm2 MdmX conf 5.7.
For Cc1ccc(-c2cc(C(=O)N/N=C/c3c[nH]c4ccccc34)n[nH]2)o1 the results were T cruzi repl -7.0, Beta cell apopt 2.3, Calb FLC 6.0, SKKanGAS inh 2.5, Mdm2-MdmX inh 13.4 and CSC inhib 30.2.
Screening CN1CCN(c2ccc([N+](=O)[O-])cc2C(=O)c2ccc(Cl)cc2)CC1 returned T cruzi repl 0.7, Beta cell apopt 18.1, Calb FLC -5.6, SKKanGAS inh 5.0, Mdm2-MdmX inh 50.5*, CSC inhib -3.7, Mdm2 MdmX conf 61.2* and Full FLuc ctr 56.5*.
`C#CCCOC(=O)N1C2=NC(C(=O)OC)=C(C(=O)OC)[C@@H]3N(Cc4ccccc4)c4ccccc4[C@]23C[C@H]1C(=O)OC` gave T cruzi repl 7.6, Beta cell apopt 1.3, Calb FLC 18.4, SKKanGAS inh 5.3, Mdm2-MdmX inh 9.6 and CSC inhib -20.6.
COCCn1c(-c2ccc(-c3ccccc3Cl)o2)nc2c1c(=O)[nH]c(=O)n2CC(C)C was read as T cruzi repl 2.0, Beta cell apopt 5.7, Calb FLC -1.3, SKKanGAS inh 6.2, Mdm2-MdmX inh 59.4*, CSC inhib -2.2 and Mdm2 MdmX conf -0.9.
COc1ccccc1-c1oc2ccccc2c1C#CCCO was read as Beta cell apopt -0.4, Mdm2-MdmX inh 4.2 and CSC inhib -31.5.
O=C(NNC1=C(C(=O)C(F)(F)F)CCC1)c1ccccc1O was read as T cruzi repl 14.7, Beta cell apopt 15.8, Calb FLC inconclusive, SKKanGAS inh 87.0*, Mdm2-MdmX inh 50.0 and Mdm2 MdmX conf 38.8.
For C[C@H]1CN([C@@H](C)CO)C(=O)c2cc(NC(=O)Cc3ccccc3)ccc2O[C@H]1CN(C)Cc1ccccc1 the results were Beta cell apopt 2.8, Mdm2-MdmX inh 27.1 and CSC inhib -36.7.
For O=C(Cn1cc[n+](Cc2ccccc2)c1)c1ccc([N+](=O)[O-])cc1 the results were T cruzi repl -12.9, Beta cell apopt 25.0, Calb FLC -11.0, SKKanGAS inh 6.3, Mdm2-MdmX inh 16.3 and CSC inhib -12.6.
`CCOCCCNC(=O)c1ccc2c(c1)N=C(CC)c1cc(Br)ccc1S2` gave T cruzi repl 36.5, Beta cell apopt 29.7, Calb FLC -6.1, SKKanGAS inh 14.1, Mdm2-MdmX inh 66.1*, CSC inhib 69.2, Mdm2 MdmX conf 59.5* and Full FLuc ctr 113.0*.
Cc1ccc2nc(SCC(=O)Nc3cc(C(F)(F)F)ccc3N3CCOCC3)[nH]c2c1 was read as T cruzi repl 32.7, Beta cell apopt 44.5, Calb FLC -0.6, SKKanGAS inh 13.0, Mdm2-MdmX inh 84.1*, CSC inhib 62.3, Mdm2 MdmX conf 64.7* and Full FLuc ctr 91.5*.
For Cc1sc(NC(=O)c2ccccc2)c(C(c2ccc(Cl)cc2)N2CCN(CCO)CC2)c1C (stereo not given) the results were T cruzi repl 2.4, Beta cell apopt -6.0, Calb FLC 61.1, SKKanGAS inh 2.5, Mdm2-MdmX inh 54.5*, CSC inhib 26.6, Mdm2 MdmX conf 36.9 and Full FLuc ctr 84.1*.
`CCOC(=O)c1[nH]c(C)c(C(=O)c2cc(F)ccc2F)c1C` gave T cruzi repl -15.8, Beta cell apopt 16.3, Calb FLC 2.7, SKKanGAS inh -0.1, Mdm2-MdmX inh 58.7*, CSC inhib 59.9, Mdm2 MdmX conf 55.9* and Full FLuc ctr 76.5*.
Screening Nc1nnc(-c2ccco2)s1 returned T cruzi repl -7.2, Beta cell apopt -3.1, Calb FLC 13.9, SKKanGAS inh -2.4, Mdm2-MdmX inh 11.7 and CSC inhib -9.1.
Screening Cc1ccc(C)c(NC(=S)NC(NC(=O)N(C)C)C(Cl)(Cl)Cl)c1 (stereo not given) returned T cruzi repl -0.8, Beta cell apopt -10.2, Calb FLC 6.9, SKKanGAS inh -14.0, Mdm2-MdmX inh 13.9 and CSC inhib -9.5.
Screening CCCOc1ccc(C(=O)CCNC(Cc2c[nH]c3ccccc23)C(=O)O)cc1 (stereo not given) returned T cruzi repl -4.0, Beta cell apopt -17.4, Calb FLC -8.8, SKKanGAS inh -3.1, Mdm2-MdmX inh 86.5*, CSC inhib 1.2 and Mdm2 MdmX conf 21.1.
`COc1ccc(CNCc2c(F)cccc2F)cc1OC` gave T cruzi repl 5.5, Calb FLC -1.0, SKKanGAS inh 4.4 and Mdm2-MdmX inh 18.2.
Screening COc1ccc(C(C(=O)NCC2CCCO2)N(Cc2cccs2)C(=O)c2snc(C(N)=O)c2N)cc1 (stereo not given) returned T cruzi repl -9.1, Beta cell apopt -3.0, Calb FLC 27.0, SKKanGAS inh -3.1, Mdm2-MdmX inh 52.4*, CSC inhib 15.8, Mdm2 MdmX conf 49.0* and Full FLuc ctr 87.8*.
For Cc1ccccc1OCC(O)CNC1CCC(NCC(O)COc2ccccc2C)CC1 (stereo not given) the results were T cruzi repl 51.1, Beta cell apopt 112.7*, Calb FLC 10.0, SKKanGAS inh 2.3, Mdm2-MdmX inh 100.3*, CSC inhib 108.8*, Mdm2 MdmX conf 100.2* and Full FLuc ctr 51.8*.
`CCOC(=O)c1sc(NN=C(C(=O)OC)C(=O)OC)c(C(=O)OCC)c1C` gave T cruzi repl 2.0, Beta cell apopt 6.6, Calb FLC 1.2, SKKanGAS inh 34.6, Mdm2-MdmX inh 49.2 and CSC inhib 31.8.
For Cc1ccccc1NC(=O)Cn1cnc2c(oc3ccccc32)c1=O the results were T cruzi repl -1.7, Beta cell apopt 0.2, Calb FLC 0.6, SKKanGAS inh -4.4, Mdm2-MdmX inh -1.7 and CSC inhib -4.6.
O=C(O)CNS(=O)(=O)c1ccc(Br)s1 was read as T cruzi repl -22.2, Beta cell apopt -3.9, Calb FLC 12.8, SKKanGAS inh 0.8, Mdm2-MdmX inh 30.2 and CSC inhib -12.3.
